Assay results published in paper PMC4829350 (Biochimica et biophysica acta, 2014).
Like-named read-outs stand apart in the source and are kept apart here. One block for each compound: values may come before it. Residues, ends and D or L forms follow the SMILES beside them. *: point of attachment. Cbz = O=C(OCc1ccccc1)*

Experiments:
[1] = target: T1, T-L active center of the proteasome (mouse) (Mus musculus, UniProt P70195); assay: Peptidolytic assay, T-L activity, mouse liver subcellular fractions; type: biochemical
T1 sequence (P70195 44-277): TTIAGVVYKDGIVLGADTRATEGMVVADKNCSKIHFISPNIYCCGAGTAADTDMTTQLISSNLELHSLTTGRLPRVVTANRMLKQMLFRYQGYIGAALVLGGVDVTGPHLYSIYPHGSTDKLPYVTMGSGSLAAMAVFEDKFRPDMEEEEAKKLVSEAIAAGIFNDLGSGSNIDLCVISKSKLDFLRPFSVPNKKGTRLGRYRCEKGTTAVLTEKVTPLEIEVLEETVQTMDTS
Summary of the method: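 Female mice aged 4–6 months; liver split into cytosolic, microsomal and nuclear fractions. T-L activity was read with a fluorogenic AMC peptide, against an AMC standard curve, as pmol AMC/min/μg protein. Inhibitor classes were titrated: boronate 5nM–10μM, lactone 0.2μM–8μM, aldehyde and vinyl sulfone 10μM–250μM. IC50 was taken as 50% activity loss, from exponential-decay or sigmoidal fits.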

[2] = target: ChT-L active center of the proteasome (NMR) (Heterocephalus glaber, UniProt G5ASK0); assay: Peptidolytic assay, ChT-L activity, naked mole-rat liver subcellular fractions; type: biochemical
[3] = target: T2, ChT-L active center of the proteasome (mouse) (Mus musculus, UniProt O55234); assay: Peptidolytic assay, ChT-L activity, mouse liver subcellular fractions; type: biochemical
T2 sequence (O55234 60-264): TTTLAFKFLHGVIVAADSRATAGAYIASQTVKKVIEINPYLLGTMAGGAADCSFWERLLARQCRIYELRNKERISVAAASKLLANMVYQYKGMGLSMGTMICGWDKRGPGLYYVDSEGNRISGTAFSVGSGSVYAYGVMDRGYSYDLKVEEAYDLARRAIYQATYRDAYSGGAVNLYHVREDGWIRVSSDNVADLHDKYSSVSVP

[4] = target: T-L active center of the proteasome (NMR) (Heterocephalus glaber, UniProt A0A0P6JE03); assay: Peptidolytic assay, T-L activity, naked mole-rat liver subcellular fractions; type: biochemical; settings: read-out: T-L IC50 NMR, cytosolic fraction, ± S.E.
[5] = target: human 26S proteasome [h26S] (Homo sapiens, UniProt P20618+P28074); assay: ChT-L activity of purified human 26S proteasome with supernatants or fractions; type: biochemical; settings: 10 nM BZ
[6] = target: T3, ProtMS (mouse partially purified proteasome) (Mus musculus, UniProt O55234); type: biochemical
T3 sequence (O55234 60-264): T2 sequence (O55234 60-264)

[7] = test system: ProtNMR (naked mole-rat partially purified proteasome); type: biochemical, Heterocephalus glaber
[8] = test system: naked mole-rat proteasome (ChT-L activity) with HSPs of NMR cytosol/supernatant; type: biochemical, Heterocephalus glaber; settings: for effect on inhibition resistance / sensitivity to inhibition: NMR cytosolic fraction or SNNMR + Prot, 20 μM MG132
Summary of the method: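 HSP antibodies (anti-HSP72, -HSP40, -HSP25 or -HSP90; 10pg to 400pg, serially diluted in PBS/50% glycerol) or small-molecule HSP72 inhibitors (25nM to 1000nM; 10μM to 1000μM) added to NMR cytosolic lysate or 100,000xg supernatant. Incubated 1hr at 30°C with 1mM ATP. Human 26S or partially purified NMR proteasome then added. ChT-L activity read with Suc-LLVY-AMC ± 20μM MG132, as pmol AMC/min/μg protein.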

[9] = test system: human 26S proteasome [h26S] in SNNMR; type: biochemical; settings: h26S in SNNMR challenged with MG132
Summary of the method: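 Naked mole-rat liver cytosolic lysate or its high-speed supernatant was incubated at 30°C for 1hr with 1mM ATP plus anti-chaperone antibodies (HSP72, HSP40, HSP25, HSP90; 10pg–400pg) or HSP72 inhibitors (25nM–1000nM or 10μM–1000μM). Purified human 26S proteasome was then added, and ChT-L activity was read with Suc-LLVY-AMC ± 20μM MG132.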

[10] = ChT-L IC50 Ms, cytosolic fraction, ± S.E.
[11] = sample ProtMS + FT, 20 μM MG132
[12] = sample ProtMS + FT, 50 μM MG132
[13] = sample ProtMS + SN, 20 μM MG132
[14] = sample ProtMS + SN, 50 μM MG132
[15] = sample ProtNMR + FT, 20 μM MG132
[16] = sample ProtNMR + FT, 50 μM MG132
[17] = sample ProtNMR + R, 20 μM MG132
[18] = sample ProtNMR + R, 50 μM MG132
[19] = sample ProtNMR + SN, 20 μM MG132
[20] = sample ProtNMR + SN, 50 μM MG132

- IC50 ([1]; read-out: T-L IC50 Ms, cytosolic fraction, ± S.E.): 16.2 ± 1.9 µM
- ChT-L IC50 in naked mole-rat relative to mouse cytosolic extracts ([2]; cytosolic extracts): 22 fold
- IC50 ([2]; read-out: ChT-L IC50 NMR, cytosolic fraction, liver, ± S.E.): 125 ± 5.6 µM
- IC50 ([3]; read-out: ChT-L IC50 Ms, cytosolic fraction, ± S.E.): 5.56 ± 1.57 µM
- IC50 [4]: 80.6 ± 2.5 µM
Compound: CC(C)CC(C=CS(C)(=O)=O)NC(=O)[C@H](CC(C)C)NC(=O)[C@H](CC(C)C)NC(=O)CCCCCNC(=O)CCCCCNC(=O)CCCCCNC(=O)CC12CC3CC(CC(C3)C1)C2 (stereo partly drawn) [Adh (VS), adamantane-acetyl-(6-aminohexanoyl)3-(leucinyl)3-vinyl-(methyl)-sulfone]

- ablation of ChT-L activity of h26S ([5]; h26S without fr.23): 75%
- reduction of ChT-L activity of h26S ([5]; in the presence of fr. 23): 30%
Compound: CC(C)C[C@H](NC(=O)[C@H](Cc1ccccc1)NC(=O)c1cnccn1)B(O)O [BZ, bortezomib]

- IC50 [3, 10]: 0.156 ± 0.005 µM
Compound: CC(=O)N[C@@H](CSC(=O)[C@]1([C@@H](O)C(C)C)NC(=O)[C@H](C)[C@@H]1O)C(=O)O [LC, lactacystin]

Compound: CC(C)C[C@@H](C=O)NC(=O)[C@H](CC(C)C)NC(=O)[C@H](CC(C)C)NC(=O)OCc1ccccc1 [MG132, N-(benzyl-oxycarbonyl) leucinyl-leucinyl-leucinal] (Cbz-Leu-Leu-Leu-aldehyde)
- ChT-L activity, Mean ± SE ([6]; sample ProtMS + FT (flow-through), 10 μM MG132): 17 ± 0.3 pmol AMC/min/μg protein
- inhibition at 10 µM ([6]; sample ProtMS + FT, 10 μM MG132): 85.5%
- ChT-L activity, Mean ± SE [6, 11]: 15 ± 3.0 pmol AMC/min/μg protein
- inhibition at 20 µM [6, 11]: 87.2%
- ChT-L activity, Mean ± SE [6, 12]: 3.0 ± 1.9 pmol AMC/min/μg protein
- inhibition at 50 µM [6, 12]: 97.4%
- ChT-L activity, Mean ± SE ([6]; sample ProtMS + R (retentate), 10 μM MG132): 178 ± 72 ^# pmol AMC/min/μg protein
- inhibition at 10 µM ([6]; sample ProtMS + R, 10 μM MG132): 36.9%
- ChT-L activity, Mean ± SE ([6]; sample ProtMS + R, 20 μM MG132): 172 ± 70 ^# pmol AMC/min/μg protein
- inhibition at 20 µM ([6]; sample ProtMS + R, 20 μM MG132): 39%
- ChT-L activity, Mean ± SE ([6]; sample ProtMS + R, 50 μM MG132): 89 ± 12 ^# pmol AMC/min/μg protein
- inhibition at 50 µM ([6]; sample ProtMS + R, 50 μM MG132): 68.4%
- ChT-L activity, Mean ± SE ([6]; sample ProtMS + SN (NMR supernatant), 10 μM MG132): 126 ± 22 ^# pmol AMC/min/μg protein
- inhibition at 10 µM ([6]; sample ProtMS + SN, 10 μM MG132): 52.1%
- ChT-L activity, Mean ± SE [6, 13]: 116 ± 20 ^# pmol AMC/min/μg protein
- inhibition at 20 µM [6, 13]: 55.9%
- ChT-L activity, Mean ± SE [6, 14]: 84 ± 34 ^# pmol AMC/min/μg protein
- inhibition at 50 µM [6, 14]: 68.1%
- ChT-L activity, Mean ± SE ([6]; sample ProtMS, 10 μM MG132): 25 ± 0.1 pmol AMC/min/μg protein
- inhibition at 10 µM ([6]; sample ProtMS, 10 μM MG132): 87.6%
- ChT-L activity, Mean ± SE ([6]; sample ProtMS, 20 μM MG132): 17 ± 0.2 pmol AMC/min/μg protein
- inhibition at 20 µM ([6]; sample ProtMS, 20 μM MG132): 91.5%
- ChT-L activity, Mean ± SE ([6]; sample ProtMS, 50 μM MG132): 11 ± 0.1 pmol AMC/min/μg protein
- inhibition at 50 µM ([6]; sample ProtMS, 50 μM MG132): 94.5%
- IC50 ([1]; T-L IC50 Ms, cytosolic fraction, ± S.E.): 14.6 ± 4.4 µM
- IC50 ([1]; T-L IC50 Ms, microsomal fraction): 6.63 µM
- IC50 ([1]; T-L IC50 Ms, nuclear fraction, ± S.E.): 12.8 ± 4.7 µM
- ChT-L activity, Mean ± SE ([7]; sample ProtNMR + FT (flow-through), 10 μM MG132): 40 ± 18 pmol AMC/min/μg protein
- % Inhibition ([7]; sample ProtNMR + FT, 10 μM MG132): 83.1%
- % Inhibition [7, 15]: 88.6%
- ChT-L activity, Mean ± SE [7, 15]: 27 ± 18 pmol AMC/min/μg protein
- % Inhibition [7, 16]: 93.2%
- ChT-L activity, Mean ± SE [7, 16]: 16 ± 13 pmol AMC/min/μg protein
- ChT-L activity, Mean ± SE ([7]; sample ProtNMR + R (retentate), 10 μM MG132): 542 ± 181 ^# pmol AMC/min/μg protein
- % Inhibition ([7]; sample ProtNMR + R, 10 μM MG132): 31.0%
- % Inhibition [7, 17]: 39.0%
- ChT-L activity, Mean ± SE [7, 17]: 479 ± 146 ^# pmol AMC/min/μg protein
- % Inhibition [7, 18]: 51.8%
- ChT-L activity, Mean ± SE [7, 18]: 378 ± 104 ^# pmol AMC/min/μg protein
- ChT-L activity, Mean ± SE ([7]; sample ProtNMR + SN (NMR supernatant), 10 μM MG132): 488 ± 58 ^# pmol AMC/min/μg protein
- % Inhibition ([7]; sample ProtNMR + SN, 10 μM MG132): 51.7%
- % Inhibition [7, 19]: 50.6%
- ChT-L activity, Mean ± SE [7, 19]: 499 ± 71 ^# pmol AMC/min/μg protein
- % Inhibition [7, 20]: 67.7%
- ChT-L activity, Mean ± SE [7, 20]: 327 ± 104 ^# pmol AMC/min/μg protein
- % Inhibition ([7]; sample ProtNMR, 10 μM MG132): 86.0%
- ChT-L activity, Mean ± SE ([7]; sample ProtNMR, 10 μM MG132): 72 ± 13 pmol AMC/min/μg protein
- % Inhibition ([7]; sample ProtNMR, 20 μM MG132): 91.6%
- ChT-L activity, Mean ± SE ([7]; sample ProtNMR, 20 μM MG132): 43 ± 0.3 pmol AMC/min/μg protein
- % Inhibition ([7]; sample ProtNMR, 50 μM MG132): 95.5%
- ChT-L activity, Mean ± SE ([7]; sample ProtNMR, 50 μM MG132): 23 ± 1.0 pmol AMC/min/μg protein
- IC50 [3, 10]: 8.22 ± 2.75 µM
- IC50 ([3]; ChT-L IC50 Ms, microsomal fraction): 0.99 µM
- IC50 ([3]; ChT-L IC50 Ms, nuclear fraction, ± S.E.): 4.6 ± 1.62 µM

Compound: N#Cc1ccc(COC[C@H]2O[C@@H](n3c(NCc4ccc(Cl)c(Cl)c4)nc4c(N)ncnc43)[C@H](O)[C@@H]2O)cc1 [VER155008]
- effect on inhibition resistance / sensitivity to inhibition [8]: did not disrupt the inhibition resistance
- effect on proteasome activity associated with SNNMR ([8]; titration 25nM to 1000nM): had no effect
- effect on inhibition resistance [9]: did not disrupt the inhibition resistance

Compound: NS(=O)(=O)C#Cc1ccccc1 [pifithrin-μ]
- effect on inhibition resistance / sensitivity to inhibition [8]: attenuated resistance to inhibition
